Results from different studies.
Protocols differ between the studies behind these lines.
CDK2 with cyclin A: Cyclin-dependent kinase 2, with cyclin A (CDK2, Homo sapiens, UniProt P24941)
CDK2: Cyclin-dependent kinase 2 (CDK2, Homo sapiens, UniProt P24941)
CDK2 with cyclin E: Cyclin-dependent kinase 2, with cyclin E (CDK2, Homo sapiens, UniProt P24941)
CDK2 with cyclin E1: Cyclin-dependent kinase 2, with cyclin E1 (CDK2, Homo sapiens, UniProt P24941)

| Structure (SMILES) | target | assay | quantity | result |
| --- | --- | --- | --- | --- |
| CN1CCC(c2c(O)cc(O)c3c(=O)cc(-c4ccccc4)oc23)C(O)C1 (centres unmarked) | CDK2 with cyclin A | enzyme activity, inhibitor | IC50 | 0.196 µM |
| C=CC(=O)Nc1ccc(O[C@@H]2CCC[C@@H](Nc3ncc(Cl)c(-c4c[nH]c5ccccc45)n3)C2)cc1 | CDK2 with cyclin A | enzyme activity, inhibitor, FRET | IC50 | > 10 µM |
| COc1cccc(OC)c1CNC(=O)c1ccc2c(c1)C(=NNc1ccc(S(N)(=O)=O)cc1)C(=O)N2 | CDK2 | binding | Kd | 0.0226 µM |
| O=S(=O)(/C=C/c1ccc(C(F)(F)F)cc1)c1ccc(-c2csc(-c3ccccc3)n2)cc1 | CDK2 | enzyme activity, inhibitor, mobility shift | IC50 | 26 µM |
| CN(C)CCNC1=Nc2ccccc2-c2[nH]c3ccccc3c2C1 | CDK2 with cyclin E | enzyme activity, inhibitor, radiometric | IC50 | 73 µM |
| Cc1cc(Nc2cc3ncccc3c(N[C@@H]3C[C@H]4CC[C@@H](C3)N4CCC#N)n2)n[nH]1 | CDK2 | binding, competition with immobilised ligand | Kd | 0.75 µM |
| O=c1cc(-c2ccccc2)oc2ccc3ccccc3c12 | CDK2 with cyclin E1 | enzyme activity, inhibitor, ADP detection | IC50 | > 10 µM |
| C=CC(=O)Nc1ccc(N2CCC[C@@H](Nc3ncc(Cl)c(-c4c[nH]c5ccccc45)n3)C2)c(F)c1 | CDK2 with cyclin A | enzyme activity, inhibitor, FRET | IC50 | 4.02 µM |
| OCc1c(-c2ccc(F)cc2)nc2sc3c(n12)CCCC3 | CDK2 | enzyme activity, inhibitor, mobility shift | IC50 | 19 µM |
| COc1c(C(=O)/C=C(\O)c2ccccc2)ccc2occc12 | CDK2 with cyclin E1 | enzyme activity, inhibitor, ADP detection | IC50 | > 100 µM |
| O=C(Nc1cc(C2CCCCC2)[nH]n1)c1ccc(Br)cc1 | CDK2 | thermal stability, DSF | Kd | > 100 µM |
| CN(C)CCNc1nc2ccccc2c2[nH]c3ccccc3c12 | CDK2 with cyclin E | enzyme activity, inhibitor, radiometric | IC50 | 70 µM |
| CN(C)CCNS(=O)(=O)c1ccc(N/C=C2\C(=O)Nc3ccccc32)cc1 | CDK2 | binding | Kd | 1.06 µM |
| c1ccc(CNc2ncnc3nc[nH]c23)cc1 | Cyclin-dependent kinase 2, with cyclin A (CDK2, Homo sapiens, UniProt P24941, F80G) | enzyme activity, inhibitor, radiometric | IC50 | ~1 µM |
